Experimental findings from article PMC3240686 (Journal of medicinal chemistry, 2011) are described below.

The subject of data set [1] is carrageenan-induced thermal hyperalgesia. The experiment in a line: Carrageenan-induced thermal hyperalgesia. The data set is classed as in vivo. Particulars: rats; for antihyperalgesic effect and its duration: oral 100 mg/kg, n=2, time post-carrageenan; for activity at inhibiting hyperalgesia: carrageenan model; for block of development of carrageenan-induced hyperalgesia, i.p.: i.p. injection 10 mg/kg; for block of development of carrageenan-induced hyperalgesia, i.p. / block of carrageenan-induced hyperalgesia, oral: 30 min before carrageenan, n=3. In outline:
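Under light CO2 (80%)/O2 (20%) anaesthesia, rats received subplantar 1% carrageenan in saline (vehicle: saline) into the right hindpaw. For prophylactic dosing, drug or vehicle was given by gavage or i.p. 30 min before carrageenan. Heat hyperalgesia was measured by the Hargreaves plantar test, with an infrared stimulus from below and a 20 s cut-off. The read-out was change in paw-withdrawal latency (s).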

A short description of data set [2]: Relative lipophilicity by reversed phase HPLC retention factors. The data set is classed as physicochemical. The conditions noted are these: relative to parent compound 7, isocratic conditions.
A short description of data set [3]: Observed acute toxicity in the carrageenan hyperalgesia studies. The data set is classed as in vivo, rats.
Data set [4] in a line: Cyclic voltammetry in CH2Cl2. The data set is classed as physicochemical.
Data set [5] deals with mechano-allodynia after CCI of the sciatic nerve. The experiment in a line: Chronic constriction injury. The conditions noted are these: mice. The data set is classed as in vivo.
The conditions of data set [6]: octanol-water, slow stir method.
Setting [7] is: dose 300 mg/kg, 2 h time point, n=6.

The mortality is the percentage killed. A higher mortality goes with a strong lethal effect. A word on the LogP: it is the decadic logarithm of the partition coefficient of the neutral form, usually between octanol and water.

Consider `CC(=O)Nc1ccc(O)cc1` [acetaminophen, reference compound], for which the “% inhibition of hyperalgesia” value in data set [1] (setting [7]) is on record as 20±4%.

On to “Mn(III)-5,15-bis(4-propionyloxymethyl)phenyl-TCHP [Compound 16b]”, for which, in data set [2], the “relative lipophilicity by RPHPLC retention factor” value (“relative lipophilicity” below) was “progressively more lipophilic”. The “antihyperalgesic effect and its duration” value in data set [1] was “strong antihyperalgesic effect out to 3 hours with a decline in this effect occurring in the 4–5 hour time period”.

On to “Mn(III)-5,15-bis(4-hydroxymethyl)phenyl-TCHP [Compound 15]”, for which, in data set [2], the “relative lipophilicity” value was “substantially less lipophilic than parent compound 7”. For the same compound, the “antihyperalgesic effect and its duration” value in data set [1] is “excellent potency out to the 5 hour time point”.

For the compound “Mn(III)-5, 10, 15, 25-tetrakis-phenyl-TCHP Chloride [Compound 12]”, the “activity at inhibiting hyperalgesia” value in data set [1] is reported as “active at inhibiting hyperalgesia”.

Take `CC[n+]1ccccc1-c1c2nc(c(-c3cccc[n+]3CC)c3ccc([n-]3)c(-c3cccc[n+]3CC)c3nc(c(-c4cccc[n+]4CC)c4ccc1[n-]4)C=C3)C=C2.[Mn+3]` [Mn(III)-TE-2-PyP^5+, Mn(III) meso-tetrakis[(N-ethyl)pyridinium-2-yl]porphyrin (5+), reference compound]: the “block of development of carrageenan-induced hyperalgesia, i.p.” value in data set [1] is on record as “blocked the development of carrageenan-induced hyperalgesia”. Moreover, the “block of carrageenan-induced hyperalgesia, oral” value in data set [1] (oral gavage 100 mg/kg) is “only 7 is able to block hyperalgesia when given orally”. Further, in data set [3] (i.p., 3 fold higher dose than the one required to block hyperalgesia), the mortality was determined as 100%.

On to `CC(=O)Oc1ccccc1C(=O)O` [aspirin, reference compound], for which the “% inhibition of hyperalgesia” value in data set [1] (setting [7]) is recorded as 50±6%.

As to “Mn(III)-5,15-di-phenyl-TCHP Chloride [Compound 10]”, in data set [4] (cyclic voltammetry in CH2Cl2), the “reversible (presumably porphyrin-based) oxidation potential” value stood at 0.89 V. vs. ferrocene. For the same compound, the “Mn(II/III) couple” value in data set [4] (cyclic voltammetry in CH2Cl2, chemically reversible) is recorded as −0.79 V vs. ferrocene. Also, the “activity at inhibiting hyperalgesia” value in data set [1] was “active at inhibiting hyperalgesia”.

With “Mn(III)-5,15-bis(4-isobutyryloxymethyl)phenyl-TCHP [Compound 16c]”, the “relative lipophilicity” value in data set [2] was “progressively more lipophilic”. For the same compound, in data set [1], the “antihyperalgesic effect and its duration” value is “potent anti-hyperalgesic action out to the 5 hour time point”.

Take `CC(C)Cc1ccc(C(C)C(=O)O)cc1` (centres unmarked) [ibuprofen, reference compound]: the “% inhibition of hyperalgesia” value in data set [1] (setting [7]) worked out at 99±5%.

Turning to Mn(III)-TCHP Chloride [Compound 7], the “effect on withdrawal responses of contralateral paws” value in data set [5] (oral 10–100 mg/kg) was “no effect”. Besides, the “reversal of neuropathic pain (mechano-allodynia)” value in data set [5] (oral 10–100 mg/kg at time of peak mechano-allodynia, n=4) was “rapid, dose-dependent and near-to-maximal reversal of neuropathic pain within 1h post-dosing”. Besides, the “95% CI of ED50” value in data set [5] (oral, at time of peak reversal, n=4) lay within 15.64 to 51.67 mg/kg/day. Moreover, the “ED50, reversal of mechano-allodynia” value in data set [5] (oral, day 7 after CCI, at time of peak reversal, n=4) came to 28 mg/kg. The same compound showed a LogP in data set [6] of 3.77. In data set [1] (100 mg/kg oral gavage at 3 h post carrageenan, 4 hour time point), the “reversal of established hyperalgesia: pain at 1 h after dosing” value is “pain was substantially reduced”. Moreover, the “block of development of carrageenan-induced hyperalgesia, i.p.” value in data set [1] is on record as “blocked the development of carrageenan-induced hyperalgesia”. Also, the “block of carrageenan-induced hyperalgesia, oral” value in data set [1] (oral gavage 100 mg/kg) is “able to block hyperalgesia when given orally”. In addition, the “% inhibition of hyperalgesia” value in data set [1] (oral gavage 100 mg/kg, for 2 h) is on record as around 100%. In data set [1] (oral gavage 100 mg/kg, out to 5 h), the “inhibitory effect at late time” value is given as “substantial inhibitory effect maintained out to 5 h”. Further, the acute toxicity result in data set [3] (doses at least 6–8 fold higher than the one needed to block hyperalgesia) is on record as “no observable acute toxicities”.

With “Mn(III)-5,15-bis(4-acetoxymethyl)phenyl-TCHP [Compound 16a]”, the “relative lipophilicity” value in data set [2] is listed as “progressively more lipophilic”. For the same compound, in data set [1], the “antihyperalgesic effect and its duration” value is recorded as “strong antihyperalgesic effect out to 2 hours post-carrageenan but the effect was lost at 3 hours”.
